Experimental data taken from ChEMBL document CHEMBL2380270, “Radiosynthesis and first evaluation in mice of [(18)F]NS14490 for molecular imaging of α7 nicotinic acetylcholine receptors” (Bioorg Med Chem, 2013).

Experiments:
Stomach = assay: Biodistribution in CD1 mouse stomach at 200 to 300 kBq, iv measured at 30 mins by gamma counting analysis; type: ADME, organism-based; settings: in vivo, 0.5 h
Procedure, shortened: (§1)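 Female CD-1 mice received 200–300 kBq [18F]radiotracer intravenously. Blood and urine were sampled under anaesthesia, then mice were killed by cervical dislocation at 5, 15, 30 or 60 min p.i. (n = 3; control at 60 min n = 7). Organs were removed and weighed, activity was gamma-counted, and uptake was expressed as % injected dose per g wet tissue.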

Lung [1] = assay: Biodistribution in CD1 mouse lung at 200 to 300 kBq, iv measured at 30 mins by gamma counting analysis; type: ADME, organism-based; settings: in vivo, 0.5 h; procedure, shortened: as §1
Blood [2] = assay: Biodistribution in CD1 mouse blood at 200 to 300 kBq, iv measured at 30 mins by gamma counting analysis; type: ADME, organism-based; settings: in vivo, 0.5 h
Procedure, shortened: (§2)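 Female CD-1 mice, 200–300 kBq radiotracer given iv, n = 3 per time point. Animals anaesthetised for blood and urine sampling, then killed by cervical dislocation at 5, 15, 30 or 60 min p.i. Organs removed, weighed and gamma-counted; uptake expressed as % injected dose per g wet tissue.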

Muscle tissue [3] = assay: Biodistribution in CD1 mouse muscle at 200 to 300 kBq, iv measured at 15 mins by gamma counting analysis; type: ADME, organism-based; settings: in vivo, 0.25 h; procedure, shortened: as §1
Zone of skin [4] = assay: Biodistribution in CD1 mouse skin at 200 to 300 kBq, iv measured at 15 mins by gamma counting analysis; type: ADME, organism-based; settings: in vivo, 0.25 h; procedure, shortened: as §1
Pancreas [5] = assay: Biodistribution in CD1 mouse pancreas at 200 to 300 kBq, iv measured at 15 mins by gamma counting analysis; type: ADME, organism-based; settings: in vivo, 0.25 h; procedure, shortened: as §1
Mus musculus [6] = assay: Biodistribution in CD1 mouse thymus at 200 to 300 kBq, iv measured at 15 mins by gamma counting analysis; type: ADME, organism-based; settings: in vivo, 0.25 h; procedure, shortened: as §1
Mus musculus [7] = assay: Biodistribution in CD1 mouse small intestine at 200 to 300 kBq, iv measured at 15 mins by gamma counting analysis; type: ADME, organism-based; settings: in vivo, 0.25 h; procedure, shortened: as §1
Lung [8] = assay: Biodistribution in CD1 mouse lung at 200 to 300 kBq, iv measured at 15 mins by gamma counting analysis; type: ADME, organism-based; settings: in vivo, 0.25 h; procedure, shortened: as §1
Blood [9] = assay: Biodistribution in CD1 mouse blood at 200 to 300 kBq, iv measured at 15 mins by gamma counting analysis; type: ADME, organism-based; settings: in vivo, 0.25 h; procedure, shortened: as §2
Femur [10] = assay: Biodistribution in CD1 mouse femur at 200 to 300 kBq, iv measured at 5 mins by gamma counting analysis; type: ADME, organism-based; settings: in vivo; procedure, shortened: as §2
Kidney [11] = assay: Biodistribution in CD1 mouse kidney at 200 to 300 kBq, iv measured at 5 mins by gamma counting analysis; type: ADME, organism-based; settings: in vivo; procedure, shortened: as §2
[12] = Biodistribution in CD1 mouse urine at 200 to 300 kBq, iv measured at 5 mins by gamma counting analysis; type: ADME, organism-based; settings: in vivo
Procedure, shortened: (§3)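 Female CD-1 mice given 200–300 kBq tracer intravenously. Animals anaesthetised for blood and urine sampling, then killed by cervical dislocation at 5, 15, 30 or 60 min (n = 3 per time; n = 7 at 60 min). Organs removed and weighed, activity gamma-counted, expressed as % injected dose per g wet weight. Blocking arm: 10 mg/kg i.p. in 0.9% saline, 10 min before tracer; two-tailed unpaired t test versus control.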

Lung [13] = assay: Biodistribution in CD1 mouse lung at 200 to 300 kBq, iv measured at 5 mins by gamma counting analysis; type: ADME, organism-based; settings: in vivo; procedure, shortened: as §1
Muscle tissue [14] = assay: Biodistribution in CD1 mouse muscle at 200 to 300 kBq, iv measured at 60 mins by gamma counting analysis in presence of SSR180711; type: ADME, organism-based; settings: in vivo, 1 h
Procedure, shortened: (§4)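 Blocking design in female CD-1 mice, n = 7 per group. The blocker was given at 10 mg kg^-1 i.p. in 0.9% saline 10 min before i.v. 200–300 kBq [18F]radiotracer. Mice were killed at 60 min p.i. and organs weighed and gamma-counted as % ID per g wet weight. Blocked groups were compared with controls by two-tailed independent Student's t test.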

Zone of skin [15] = assay: Biodistribution in CD1 mouse skin at 200 to 300 kBq, iv measured at 60 mins by gamma counting analysis in presence of SSR180711; type: ADME, organism-based; settings: in vivo, 1 h; procedure, shortened: as §4
Mus musculus [16] = assay: Biodistribution in CD1 mouse adrenal at 200 to 300 kBq, iv measured at 60 mins by gamma counting analysis in presence of SSR180711; type: ADME, organism-based, Adrenal gland; settings: in vivo, 1 h
Procedure, shortened: (§5)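 Blocking study in female CD-1 mice, n = 7 per blocker, with a matching control group. SSR180711 or NS6740 given at 10 mg kg⁻¹ ip in 0.9% saline 10 min before iv radiotracer (200–300 kBq). Organs taken at 60 min p.i., weighed and gamma-counted; uptake as % ID per g wet weight. Compared with control by two-tailed independent Student's t test.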

Pancreas [17] = assay: Biodistribution in CD1 mouse pancreas at 200 to 300 kBq, iv measured at 60 mins by gamma counting analysis in presence of SSR180711; type: ADME, organism-based; settings: in vivo, 1 h; procedure, shortened: as §4
Urinary bladder = assay: Biodistribution in CD1 mouse bladder at 200 to 300 kBq, iv measured at 60 mins by gamma counting analysis in presence of SSR180711; type: ADME, organism-based; settings: in vivo, 1 h; procedure, shortened: as §5
[18] = Biodistribution in CD1 mouse urine at 200 to 300 kBq, iv measured at 60 mins by gamma counting analysis in presence of SSR180711; type: ADME, organism-based; settings: in vivo, 1 h; procedure, shortened: as §3
Brain = assay: Biodistribution in CD1 mouse brain at 200 to 300 kBq, iv measured at 60 mins by gamma counting analysis in presence of SSR180711; type: ADME, organism-based; settings: in vivo, 1 h; procedure, shortened: as §5
Blood [19] = assay: Biodistribution in CD1 mouse blood at 200 to 300 kBq, iv measured at 60 mins by gamma counting analysis in presence of SSR180711; type: ADME, organism-based; settings: in vivo, 1 h; procedure, shortened: as §5
Femur [20] = assay: Biodistribution in CD1 mouse femur at 200 to 300 kBq, iv measured at 60 mins by gamma counting analysis; type: ADME, organism-based; settings: in vivo, 1 h; procedure, shortened: as §2
Mus musculus [21] = assay: Biodistribution in CD1 mouse thymus at 200 to 300 kBq, iv measured at 60 mins by gamma counting analysis; type: ADME, organism-based; settings: in vivo, 1 h; procedure, shortened: as §3
Spleen [22] = assay: Biodistribution in CD1 mouse spleen at 200 to 300 kBq, iv measured at 60 mins by gamma counting analysis; type: ADME, organism-based; settings: in vivo, 1 h; procedure, shortened: as §1
Mus musculus [23] = assay: Biodistribution in CD1 mouse small intestine at 200 to 300 kBq, iv measured at 60 mins by gamma counting analysis; type: ADME, organism-based; settings: in vivo, 1 h; procedure, shortened: as §1
Lung [24] = assay: Biodistribution in CD1 mouse lung at 200 to 300 kBq, iv measured at 60 mins by gamma counting analysis; type: ADME, organism-based; settings: in vivo, 1 h; procedure, shortened: as §1
Heart = assay: Biodistribution in CD1 mouse heart at 200 to 300 kBq, iv measured at 60 mins by gamma counting analysis; type: ADME, organism-based; settings: in vivo, 1 h; procedure, shortened: as §2
Muscle tissue [25] = assay: Biodistribution in CD1 mouse muscle at 200 to 300 kBq, iv measured at 30 mins by gamma counting analysis; type: ADME, organism-based; settings: in vivo, 0.5 h; procedure, shortened: as §1
Spleen [26] = assay: Biodistribution in CD1 mouse spleen at 200 to 300 kBq, iv measured at 30 mins by gamma counting analysis; type: ADME, organism-based; settings: in vivo, 0.5 h; procedure, shortened: as §1
[27] = Biodistribution in CD1 mouse urine at 200 to 300 kBq, iv measured at 30 mins by gamma counting analysis; type: ADME, organism-based; settings: in vivo, 0.5 h; procedure, shortened: as §3
Kidney [28] = assay: Biodistribution in CD1 mouse kidney at 200 to 300 kBq, iv measured at 30 mins by gamma counting analysis; type: ADME, organism-based; settings: in vivo, 0.5 h; procedure, shortened: as §2

SMILES: O=C(Oc1ccc(Br)cc1)N1CCN2CCC1CC2 [SSR180711]
- Drug uptake (Stomach): 7.29 % ID/g
- Drug uptake (Lung [1]): 6.78 % ID/g
- Drug uptake (Blood [2]): 1.01 % ID/g
- Drug uptake (Muscle tissue [3]): 1.88 % ID/g
- Drug uptake (Zone of skin [4]): 1.4 % ID/g
- Drug uptake (Pancreas [5]): 5.48 % ID/g
- Drug uptake (Mus musculus [6]): 2.98 % ID/g
- Drug uptake (Mus musculus [7]): 6.72 % ID/g
- Drug uptake (Lung [8]): 10.8 % ID/g
- Drug uptake (Blood [9]): 1.25 % ID/g
- Drug uptake (Femur [10]): 1.45 % ID/g
- Drug uptake (Kidney [11]): 10.6 % ID/g
- Drug uptake [12]: 23.9 % ID/g
- Drug uptake (Lung [13]): 8.48 % ID/g
- Drug uptake (Muscle tissue [14]): 1.02 % ID/g
- Drug uptake (Zone of skin [15]): 2.04 % ID/g
- Drug uptake (Mus musculus [16]): 3.65 % ID/g
- Drug uptake (Pancreas [17]): 2.96 % ID/g
- Drug uptake (Urinary bladder): 1.47 % ID/g
- Drug uptake [18]: 270 % ID/g
- Drug uptake (Brain): 0.15 % ID/g
- Drug uptake (Blood [19]): 0.78 % ID/g
- Drug uptake (Femur [20]): 2.09 % ID/g
- Drug uptake (Mus musculus [21]): 2.75 % ID/g
- Drug uptake (Spleen [22]): 7.46 % ID/g
- Drug uptake (Mus musculus [23]): 16.1 % ID/g
- Drug uptake (Lung [24]): 4.88 % ID/g
- Drug uptake (Heart): 1.84 % ID/g
- Drug uptake (Muscle tissue [25]): 1.26 % ID/g
- Drug uptake (Spleen [26]): 7.5 % ID/g
- Drug uptake [27]: 123 % ID/g
- Drug uptake (Kidney [28]): 8.5 % ID/g
